NR2E3 ag-1: NR2E3 agonists in two-hybrid cells, primary screen, cell-based, luminescence, CHO-S, Gal4-NCOR/VP16-NR2E3. luciferase. inhibition of corepressor binding, % at 3.98 µM. actives 0.35% (n = 360,000). AID 602229, 2012;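 active = inhibition above the mean of all tested compounds plus 3 SD, cut at about 70% in these data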;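 also: 0% = DMSO with NR2E3 transfected cells and 100% = cells lacking NR2E3 construct; higher means lower luciferase signal from less NR2E3 corepressor binding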
Target sequence (Q9Y5X4 whole entry, looked up, the tested form may be a part): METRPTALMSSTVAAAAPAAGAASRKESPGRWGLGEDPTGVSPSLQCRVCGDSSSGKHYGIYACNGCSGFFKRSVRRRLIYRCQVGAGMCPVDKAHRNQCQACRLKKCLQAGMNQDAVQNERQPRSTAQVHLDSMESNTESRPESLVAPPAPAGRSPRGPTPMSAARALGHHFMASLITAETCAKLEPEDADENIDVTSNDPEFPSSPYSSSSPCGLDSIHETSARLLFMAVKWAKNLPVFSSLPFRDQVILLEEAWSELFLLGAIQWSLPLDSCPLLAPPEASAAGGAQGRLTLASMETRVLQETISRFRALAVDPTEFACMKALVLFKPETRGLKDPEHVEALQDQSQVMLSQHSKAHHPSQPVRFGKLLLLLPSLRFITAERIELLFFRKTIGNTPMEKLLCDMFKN
T cell modulator: modulators of CD8 T cell-vesicle binding, primary screen, mouse 2C CD8+ T cells, flow cytometry; 2C CD8+ T cell-vesicle binding; hits give low values; response (vesicle binding), % at 7 µM; AID 2052, 2009; actives 0.068% (n = 330,000);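 active = response, share of CD8 T cells binding vesicles, and their 90th percentile fluorescence all below set limits, cut at about 80% in these data, passing the limit was not always enough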;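 also: values below 100% mean blocked vesicle binding to the CD8+ T cells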
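Test system: purified 2C TCR transgenic mouse naive CD8+ T cells. Probe or stimulus: QL9-peptide-loaded Drosophila micro-vesicles bearing Ld, ICAM-1 and B7-1. Incubation: binding step 1.5 h, 37 °C, antibody labelling 20 min, ice. Measured by: flow cytometry of vesicle-bound cells.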
FXN GAA850 act: FXN promoter activators, primary screen, cell-based, luciferase luminescence, HEK293 lucGAA850. HEK293 lucGAA850 FXN promoter luciferase reporter, 24 h; percent of 10 µM SAHA response. activation, % at 6 µM. actives 0.56% (n = 360,000). AID 540364, 2011;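 active = activation above the average of all compounds screened plus 3 SD, cutoff fixed separately per campaign, cut at about 7.5% in these data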;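 also: 0% = DMSO wells and 100% = 10 µM SAHA wells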
NR2E3 ag-2: inhibitors of NR2E3-RetCOR corepressor binding, primary screen, NR2E3 agonist project, biochemical, TR-FRET, GST-NR2E3, biotin-RetCOR. actives 0.12% (n = 320,000). inhibition of corepressor binding, % at 4.78 µM. AID 2300, 2010. 1536-well;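 active = percent inhibition above the cutoff of mean plus 3 SD of all tested compounds, set per screening campaign, cut at about 20% in these data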;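 also: 0% = DMSO wells and 100% = biotin wells as full block of FRET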
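Material: NR2E3–RetCOR corepressor complex | Quantity: 1.35 nM GST-tagged NR2E3 final | Schedule: 5 h at 4 °C | Replication: Singlicate compound wells | Reagent: RetCOR corepressor, biotinylated, 7 nM | Controls: Biotin wells as high control, 0.6% DMSO wells as low control | Signal: TR-FRET, Eu(K)-anti-GST donor, streptavidin-D2 acceptor, ex 340, em 617/671 nm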
Myeloid diff 2: induction of myeloid progenitor differentiation, primary screen, cell-based, flow cytometry, MLPCN library; ER-HoxA9 myeloid progenitors, lysozyme-GFP differentiation; calls only at 10 µM; actives 1% (n = 360,000); AID 624256, 2012;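 active = normalized GFP-positive differentiation at or above the plate's own cutoff, the solvent-only control mean plus 3 SD; inconclusive = no clear call, values can overlap the other calls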;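 also: cells exposed to compound for four days before flow analysis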
NR2E3 ag conf: NR2E3 agonist confirmation in cells, cell-based, luminescence, CHO-S two-hybrid; shares compounds with NR2E3 ag-1; CHO-S mammalian two-hybrid NR2E3-NCOR, luciferase luminescence; inhibition, % at 3.98 µM; actives 51% (n = 2,300);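 active = average inhibition above a cutoff equal to the mean inhibition of all tested compounds plus one SD, cut at about 70% in these data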;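 also: 0% = DMSO in NR2E3 cells and 100% = DMSO in cells lacking NR2E3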
GAL4-VP16 luc: GAL4-VP16 reporter modulators, confirmation, counter-screen for NR2E3 agonist project, cell-based, luminescence, CHO-S, high throughput. shares compounds with NR2E3 ag-1. CHO-S GAL4-VP16 luciferase reporter. inhibition, % at 3.98 µM. actives 29% (n = 2,300);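 active = mean inhibition above a cutoff equal to the average over all tested compounds plus one standard deviation, cut at about 70% in these data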;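 also: luciferase from a UAS reporter driven by GAL4-VP16 transactivation; 0% = DMSO with VP16-transfected cells and 100% = DMSO with cells lacking VP16; higher means less reporter light so more repression of VP16 activity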
Starred values were filed as active, the others as inactive. Shown are actives, neighbours in structure and some others; about 2% of the full set was active somewhere.

How did CCOc1ccc(-c2nc(CSCC(=O)NCCCN3CCCC3=O)c(C)o2)cc1 do in these assays?
NR2E3 ag-1: 60; T cell modulator: 364; FXN GAA850 act: -3; NR2E3 ag-2: 0; Myeloid diff 2: inactive; NR2E3 ag conf: 64; GAL4-VP16 luc: 36

How did Cc1sc2ncnc(NCc3ccccc3)c2c1C do in these assays?
NR2E3 ag-1: 67; T cell modulator: 169; FXN GAA850 act: 1; NR2E3 ag-2: 2; Myeloid diff 2: inactive; NR2E3 ag conf: 89*; GAL4-VP16 luc: 71*

What do the screens show for `CSc1ccc(-c2nc(CSCC(=O)NC3CC3)c(C)o2)cc1`?
NR2E3 ag-1: 100*; T cell modulator: 662; FXN GAA850 act: -3; NR2E3 ag-2: 4; Myeloid diff 2: inconclusive; NR2E3 ag conf: 85*; GAL4-VP16 luc: 84*

How did OC1(c2ccc(OC(F)F)cc2)CSC(=Nc2cccnc2)N1C1CC1 (configuration not stated) do in these assays?
NR2E3 ag-1: 69; T cell modulator: 316; FXN GAA850 act: 0; NR2E3 ag-2: 1; Myeloid diff 2: inactive; NR2E3 ag conf: 70; GAL4-VP16 luc: 60

How did COc1ccc(OC)c(-c2cc(C(=O)Nc3c(C)n(C)n(-c4ccccc4)c3=O)no2)c1 do in these assays?
NR2E3 ag-1: 51; T cell modulator: 164; FXN GAA850 act: 3; NR2E3 ag-2: -2; NR2E3 ag conf: 13; GAL4-VP16 luc: 21

What do the screens show for `O=C1N/C(=C/c2cccs2)C(=O)N1Cc1ccccc1F`?
NR2E3 ag-1: -21; T cell modulator: 164; FXN GAA850 act: 1; NR2E3 ag-2: -3; Myeloid diff 2: inactive

How did COc1ccccc1N1CCN(CCS(=O)(=O)c2cc(Cl)ccc2Cl)CC1 do in these assays?
NR2E3 ag-1: -13; FXN GAA850 act: 2; Myeloid diff 2: inactive

How did CC(=O)N1CC(=O)N(c2ccccc2)C1=O do in these assays?
NR2E3 ag-1: -10; T cell modulator: 233; FXN GAA850 act: 0; NR2E3 ag-2: 2; Myeloid diff 2: inactive

Results for C=Cc1cnc([N+](=O)[O-])n1C ?
NR2E3 ag-1: -18; FXN GAA850 act: 1; Myeloid diff 2: inactive

What do the screens show for `COc1ccc2[nH]cc(CCNC(=O)CCC3CCCCC3)c2c1`?
NR2E3 ag-1: -15; T cell modulator: 211; FXN GAA850 act: 1; NR2E3 ag-2: 4; Myeloid diff 2: inactive

Results for CC(Nc1ncnc2ccccc12)c1ccccc1 (configuration not stated) ?
NR2E3 ag-1: 75*; T cell modulator: 207; FXN GAA850 act: -3; NR2E3 ag-2: 6; Myeloid diff 2: inactive; NR2E3 ag conf: 96*; GAL4-VP16 luc: 91*

Results for Cc1cccc(C)c1NS(=O)(=O)c1ccc(-c2cnc(C3CC3)o2)cc1 ?
NR2E3 ag-1: 70*; T cell modulator: inactive; FXN GAA850 act: -4; NR2E3 ag-2: 2; Myeloid diff 2: inconclusive; NR2E3 ag conf: 55; GAL4-VP16 luc: 21

What do the screens show for `CC(=O)Nc1cccc(NC(=O)C(=O)c2cn(CC(=O)N3CCCC3)c3ccccc23)c1`?
NR2E3 ag-1: -59; FXN GAA850 act: 1; Myeloid diff 2: inactive

How did COc1ccc(C(=O)N/N=C(\C)CC(=O)Nc2ccc3ccccc3c2)c(OC)c1 do in these assays?
NR2E3 ag-1: -47; T cell modulator: 184; FXN GAA850 act: 2; NR2E3 ag-2: 0; Myeloid diff 2: inactive

What do the screens show for `COc1ccc(C(=O)NC(C)c2ccc(-n3ccnc3)cc2)cc1[N+](=O)[O-]` (configuration not stated)?
NR2E3 ag-1: 7; T cell modulator: 227; FXN GAA850 act: -1; NR2E3 ag-2: -3; Myeloid diff 2: inactive

Results for CC[n+]1c(/C=C2\Sc3ccccc3N2C)ccc2cccc(C)c21 ?
NR2E3 ag-1: 86*; FXN GAA850 act: -9; Myeloid diff 2: inconclusive; NR2E3 ag conf: 100*; GAL4-VP16 luc: 81*

Results for S=c1[nH]cnc2scc(-c3ccc(Br)cc3)c12 ?
NR2E3 ag-1: 81*; T cell modulator: 183; FXN GAA850 act: 4; NR2E3 ag-2: 1; Myeloid diff 2: inactive; NR2E3 ag conf: -7; GAL4-VP16 luc: 11

How did Cc1nn(C)cc1C1C2=C(CC(C)(C)CC2=O)N(c2ccccc2)C2=C1C(=O)CC(C)(C)C2 do in these assays?
NR2E3 ag-1: 1; T cell modulator: 168; FXN GAA850 act: 1; NR2E3 ag-2: -2; Myeloid diff 2: inactive

Results for N=C1SCC(=O)N1c1ncc(Cc2ccc(F)cc2)s1 ?
NR2E3 ag-1: 97*; T cell modulator: 292; FXN GAA850 act: 2; NR2E3 ag-2: -2; Myeloid diff 2: inactive; NR2E3 ag conf: 57; GAL4-VP16 luc: 22

What do the screens show for `COc1cc(C(C)=O)ccc1OC(=O)N1CCOCC1`?
NR2E3 ag-1: 9; FXN GAA850 act: 1; Myeloid diff 2: inactive

How did Cc1ccc(S(=O)(=O)NNC(=O)C2Cc3c(ccc4ccccc34)O2)cc1 (configuration not stated) do in these assays?
NR2E3 ag-1: 60; T cell modulator: 351; FXN GAA850 act: -2; NR2E3 ag-2: 2; Myeloid diff 2: inactive; NR2E3 ag conf: 8; GAL4-VP16 luc: 52

What do the screens show for `O=C(O)c1cccc2c(/C=N/Nc3ccccn3)c[nH]c12`?
NR2E3 ag-1: -32; T cell modulator: 0; FXN GAA850 act: 0; NR2E3 ag-2: -6; Myeloid diff 2: inactive

What do the screens show for `S=c1[nH]cnc2scc(-c3ccc(Cl)cc3)c12`?
NR2E3 ag-1: 58; T cell modulator: inactive; FXN GAA850 act: 3; NR2E3 ag-2: 0; Myeloid diff 2: inactive; NR2E3 ag conf: 29; GAL4-VP16 luc: 4

Results for c1csc(CCNc2ncnc3sc4c(c23)CCC4)c1 ?
NR2E3 ag-1: 93*; T cell modulator: 378; FXN GAA850 act: 0; NR2E3 ag-2: 0; Myeloid diff 2: inactive; NR2E3 ag conf: 98*; GAL4-VP16 luc: 87*

How did Cc1cc(SCC(=O)Nc2cccc(S(N)(=O)=O)c2)c(C)cc1Br do in these assays?
NR2E3 ag-1: -24; T cell modulator: 283; FXN GAA850 act: 3; NR2E3 ag-2: 2; Myeloid diff 2: inactive

What do the screens show for `CCOc1ccccc1CNS(=O)(=O)c1ccc(-c2cnc(C3CC3)o2)cc1`?
NR2E3 ag-1: 85*; T cell modulator: inactive; FXN GAA850 act: 0; NR2E3 ag-2: -4; Myeloid diff 2: inconclusive; NR2E3 ag conf: 69; GAL4-VP16 luc: 54

Screening results deposited in PubChem by several laboratories.
